Assay results: ChEMBL document CHEMBL2346605, “4-Nerolidylcatechol and its synthetic analogues: antioxidant activity and toxicity evaluation” (Eur J Med Chem, 2013)
Values after ≈ are worked out from the molar mass of the structure shown. Active and inactive are the calls of the source. No cut-off for these calls is given here.

Tests used:
[1] = Toxicity against human erythrocytes assessed as hemolytic rate after 1 hr by haemolytic assay; assay type: cell-based, Erythrocyte; conditions: read-out: Activity
Method in brief: (§1)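 Erythrocytes from blood banks suspended as a 2% saline suspension. Incubated 1 h with compound (50–0.419 µg/mL). Triton X (5 mg/mL) used as positive control. Absorbance read at 450 nm. ANOVA with Tukey test, p < 0.05.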

[2] = Toxicity against human erythrocytes assessed as disruption of cell membrane after 1 hr by haemolytic assay; assay type: cell-based, Erythrocyte; method in brief: as §1
[3] = tested on: Erythrocyte; experiment: Antioxidant activity against H2O2-induced oxidative stress in human erythrocyte membrane at 12.5 to 100 uM treated for 30 mins prior to H2O2 challenge measured after 3 hrs; assay type: functional, cell membranes
Method in brief: (§2)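 Erythrocytes from blood-bank samples, washed in saline phosphate with 1 mM NaN3 at 4 °C, plasma and white cells removed. Preincubated with compound 30 min at 37 °C, then brought to 2% haematocrit in PBS. Stress induced by H2O2 (300 μM), 3 h at 37 °C. Absorbance read at 540 nm. Mean ± S.D. of three experiments in duplicate.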

[4] = tested on: Radical scavenging activity; experiment: Antioxidant activity assessed as DPPH radical scavenging activity after 30 mins; assay type: functional
Method in brief: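 Compound (500–0.48 µg/mL) mixed with DPPH, held 30 min at 25 °C in the dark, absorbance read at 517 nm. AA% = 100 − [(ABS_T − ABS_B)×100/ABS_C], with a compound + ethanol blank and a DPPH + ethanol negative control.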

[5] = Toxicity against human erythrocytes assessed as hemolytic potential after 1 hr by haemolytic assay; assay type: cell-based, Erythrocyte; conditions: read-out: Activity; method in brief: as §1
[6] = Pro-oxidant activity in H2O2-stimulated human erythrocyte membrane assessed as increase in hemolysis at >35 uM treated for 30 mins prior to H2O2 challenge measured after 3 hrs; assay type: ADME, cell-based; method in brief: as §2
[7] = tested on: Mus musculus; experiment: Acute toxicity in Swiss mouse assessed as depression at 2000 mg/kg, po administered as single dose measured during 14 days after drug exposure; assay type: organism-based; parameters: dose 2000 mg/kg, route oral; conditions: in vivo, 336 h
Method in brief: (§3)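 Female Swiss mice (eight weeks old, specific pathogen-free, kept at 22 °C with food and water ad libitum, acclimatised five days) were tested under OECD Test Guideline 423. Each received a single dose by oral gavage, n = 3. The starting dose came from the ICCVAM prediction model using 3T3 neutral red uptake IC50. Animals were observed individually during the first 30 min and periodically over 24 h, especially the first 4 h, then daily for 14 days.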

[8] = tested on: Mus musculus; experiment: Acute toxicity in Swiss mouse assessed as agitation at 2000 mg/kg, po administered as single dose measured during 14 days after drug exposure; assay type: organism-based; parameters: dose 2000 mg/kg, route oral; conditions: in vivo, 336 h; method in brief: as §3
[9] = tested on: Mus musculus; experiment: Acute toxicity in Swiss mouse assessed as animal's death at 2000 mg/kg, po administered as single dose measured during 14 days after drug exposure; assay type: organism-based; parameters: dose 2000 mg/kg, route oral; conditions: in vivo, 336 h; method in brief: as §3
[10] = Acute toxicity in po dosed Swiss mouse administered as single dose measured for 14 days after drug exposure; assay type: organism-based; conditions: in vivo; method in brief: as §3
[11] = Genotoxicity in human T lymphocytes assessed as proportion of cells with DNA damage at 100 uM after 1 hr by comet assay (reference value: 10%); assay type: toxicity, cell-based; conditions: t-cell
[12] = Genotoxicity in human T lymphocytes assessed as proportion of cells with DNA damage at 50 uM after 1 hr by comet assay (reference value: 10%); assay type: toxicity, cell-based; conditions: t-cell
[13] = Genotoxicity in human T lymphocytes assessed as proportion of cells with DNA damage at 25 uM after 1 hr by comet assay (reference value: 10%); assay type: toxicity, cell-based; conditions: t-cell
[14] = Genotoxicity in human T lymphocytes assessed as proportion of cells without DNA damage at 100 uM after 1 hr by comet assay (reference value: 90%); assay type: toxicity, cell-based; conditions: t-cell
[15] = Genotoxicity in human T lymphocytes assessed as proportion of cells without DNA damage at 50 uM after 1 hr by comet assay (reference value: 90%); assay type: toxicity, cell-based; conditions: t-cell
[16] = Genotoxicity in human T lymphocytes assessed as proportion of cells without DNA damage at 25 uM after 1 hr by comet assay (reference value: 90%); assay type: toxicity, cell-based; conditions: t-cell
[17] = Myelosuppressive activity against Swiss mouse CFU-GM cells assessed as inhibition of cell growth and differentiation after 7 days; assay type: cell-based; conditions: 168 h
Method in brief: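 Swiss mouse bone marrow cells (1×10^5) in agar with 2× DMEM, mouse GM-CSF and bovine serum. Ethanolic compound solutions (534–4.17 μM) added, medium-only negative control. Incubated seven days, then CFU-GM colonies counted under 32× magnification. ANOVA.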

Row | SMILES | hemolysis at 1 h [1] [%] | IC50 at 1 hr [2] [µg/mL] | Activity [3] | Activity [4] | hemolysis at 1 h [5] [%] | Activity [6] | Activity [7] | Activity [8] | Activity [9] | LD50 at 336 h [10] [mg/kg] | Activity [11] [%] | Activity [12] [%] | Activity [13] [%] | Activity [14] [%] | Activity [15] [%] | Activity [16] [%] | IC50 [17] [µM]
1 | CC(C)=CCC/C(C)=C/CNc1ccccc1 | < 5 | < 0.419 | Active | Active |  |  |  |  |  |  |  |  |  |  |  |  | 
2 | CC(C)=CCC/C(C)=C/CNc1cc(C)nn1C | > 5 | 1.76 (≈ 7.11 µM) |  | Active | 75 | Toxic |  |  |  |  |  |  |  |  |  |  | 
3 | CC(C)=CCC/C(C)=C/CNc1ccc(O)cc1 | < 5 | < 0.419 | Active | Active |  |  | Toxic | Toxic | Non-toxic | > 2000 | 30 | 28 | 22 | 70 | 72 | 78 | 460
4 | CC(C)=CCC/C(C)=C/CN(c1ccc(O)cc1)S(C)(=O)=O | < 5 | < 0.419 | Active |  |  |  |  |  |  |  |  |  |  |  |  |  | 
5 | CC(C)=CCC/C(C)=C/CNc1ccc2c(c1)OCO2 | < 5 | 18.3 (≈ 67.1 µM) | Active | Active |  |  |  |  |  |  |  |  |  |  |  |  | 
